First the molecules themselves.
B1: tRNA (parent)
chain: GUUCCGUUGGCGUAAUGGUAACGCGUCUCCCUCCUAAGGAGAAGACUGCGGGUUCGAGUCCCGUACGGAACG

Variants at the floor of the assay were thinned out.

In the data set the parent is B1. The experiment in a line: yeast fitness relative to wild type (ratio to wild type); higher = fitter; tRNA-Arg(CCU), competitive growth, 37 C, YPD. In a few lines: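 The tRNA-Arg(CCU) gene variants were made by chemical synthesis with a 3% per-site mutation rate at 69 sites and inserted at the native genomic locus of Saccharomyces cerevisiae. After pooling, the strains were competed in YPD at 37°C for 24 hours in six parallel replicates. Gene amplicons from the start population and each end population were read by 100-nucleotide paired-end sequencing, and Darwinian fitness relative to wild type was taken from genotype frequency changes. Genotypes needed ≥ 100 starting reads, and estimates < 0.5 were set to 0.5.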
With GUACCGUUGGCGUCAUGGUAACGCGUCUCCCUCAUAAGGAGAAGACUGCGGAUUCGAGUCCCGUACGGAGCG [U3A A14C C34A G52A A70G], the yeast fitness worked out at 0.673.
Consider GGUCCGUUGGCGUAAUGGUAACGCGUCUCCCUCCUAAGGAGAAGACUGCGGGUUCGAGUCCCGUACCGAACG [U2G G67C], for which the yeast fitness came to 0.759.
For GGUCCGUUGGCGUAAUGGUAACGCGUCUCCCUCCUAAGGAGAAGACUGCGGGUUCGAGUCCCGUACUGAACG [U2G G67U], the yeast fitness is 0.821.
For the variant GUACCGUUGGCGUUAUGGUAACGCGUCUCCCUCCUAAGGAGAAGACUGCGGGUUCGUGUCCCGUACGGAACG [U3A A14U A57U], the yeast fitness is at most 0.5.
Take GGUCCGUUGGCGUAAUGGAAACGCGUCUCCCUCCUAAGGAGAAGACUGCGGGUUCGAGUCCCGUACGGUACG [U2G U19A A69U]: the yeast fitness was 0.551.
As to GUACCGUUGGCGUCAUGGUCACGCGUCAGCCCCCUAAGAAGAAGACUGCGGGUUCGCGUCCCGUACGGAACG [U3A A14C A20C U28A C29G U32C G39A A57C], the yeast fitness was at most 0.5.
Turning to GGGCCGUUGGUGUAAUGGUAACGCGUCUCCCUCCUAAGGAGAAGACUGCGGCUUGGAGUCCCGUACGGAGCG [U2G U3G C11U G52C C55G A70G], the yeast fitness was at most 0.5.
Regarding GUACCGUUGGCGUCAUGGUAACGCGUCUCCCUCCUAAGGAGAAGAUUGCGGGUUCGAGUCCCGUACGGAACG [U3A A14C C46U], the yeast fitness was at most 0.5.
On to GUACCGUUGGCGUCAUGGUAACGCGUCUCCCUCCUAAGGAGAAGAGUGCGGGUUCGAGUCCCGUACGGAACG [U3A A14C C46G], for which the yeast fitness was at most 0.5.
With GGUCCGCUGGCGUAAUGGUAACGCGUCACCCUCCUAAGGAGAAGACUGCGGGUUCGAGUCCCGUACGGAACG [U2G U7C U28A], the yeast fitness was at most 0.5.
Consider GGUCCGUUGGCGUAAUGGUAACGCGUCGCCCUCCUAAGGAGAAGCCUGCGGGUUCGAGUCCCCUACGGAACG [U2G U28G A45C G63C], for which the yeast fitness was at most 0.5.
Consider GGUCCGUUGGCGUAAUGGUAACGCGUCGCCCUCCUAAGGAGAAGACUGCGGGUUCGAGACCCGUACGGAACG [U2G U28G U59A], for which the yeast fitness was at most 0.5.
As for GGUCCGUUGGCGUAAUGGUAACGCGUCUCCCUCCCAAGGAGAAGACUGCGGGUUCGAGUCCCGUACGGAACG [U2G U35C], the figure is 0.72.
For the variant GUACCGUUGGCGUGAUGGUAACCCGUCUCCCUCCUAAGGAGAAGACUGCGGGUUCGAGUCCCGUCCGGAACG [U3A A14G G23C A65C], the yeast fitness is at most 0.5.
GGUCCGUUGGCGUAAUGGAAACGCGUCUCCCUCCUAAGGAGAAGACUGCGGGUUCGAGUCCCGUAUGGAACG [U2G U19A C66U]: the yeast fitness amounted to 0.606.
GGUCCGUUGGCGUAAUGGUAACGCGUCGCCCUCCUAAGGAGAAGACUGCGGGUUCGAGUCCCGUACGCAACG [U2G U28G G68C]: the yeast fitness is at most 0.5.
On to GUACCGUUGGCGUGAUGGUAACGGGUCUCCCUCCUAAGGAGCAGACUGCGGGUUCGAGUCCCGUACGGAACG [U3A A14G C24G A42C], for which the yeast fitness came to 0.54.
Regarding GGUCCGUUGGCGUAAUGGAAACGCGUCUCCCUCCUAAGGAGAAGAUUGCGGGUUCGAGUCCCGUACGGAACG [U2G U19A C46U], the yeast fitness is at most 0.5.
As for GGUCCGCUGGCGUAAUGGUAACGCGUCUCCCUCCUACGGAGAAGACUGCGGGUUCGAGCCCCGUACGGAACG [U2G U7C A37C U59C], the figure is at most 0.5; as for GGUCCGUUGGCGUAAUGGUAACGCGACUCCCUCCUAAGGAGAGCACUGCGGGCUCGAGUCCCGUACGGAACG [U2G U26A A43G G44C U53C], at most 0.5; as for GGUCCGUCGGCGUAAUGGUAACGCGUCUCCCUCCUAAGGAGAAGACUGCGGGUUCGAGUCCCGUACGGAACG [U2G U8C], 0.891.
As to GUACCGUUGGCGUGAUGGUAACGGGUCUACCUCCUAAGGAGAAGACUGCCGGUUCGCGUCCCGUACGGAACG [U3A A14G C24G C29A G50C A57C], the yeast fitness is at most 0.5.
As for GGUCCGUUGGCGCAAUGGUAGCGCGUCUCCCUCCUAAGCAGAAGACUGCGGGUUUGAGUCCCGUACGGAACG [U2G U13C A21G G39C C55U], the yeast fitness was at most 0.5.
As for GGUCCGUUGGCGUAAGGGUAUCGCGUCUCCCUACUAAGGAGAAGACUGCGGGUUCGAGUCCCGUAGGGAACG [U2G U16G A21U C33A C66G], the figure is at most 0.5; as for GGUCCGUUGGCGAAAAGGUAACGCGUCUGCCUCCUAAGGAGAAGACUGCGGGUUCGAGUCCCGUACGGAACG [U2G U13A U16A C29G], at most 0.5.
As to GUACCGUUGGCGUACUGGUAAGGCGUCUCCCCCCUAAGGAAAAGACUGCGGGUUCGAGUCCCGUACGGAACG [U3A A15C C22G U32C G41A], the yeast fitness was at most 0.5.
For GGUCCGUUGGCGAAAUGGUAACGCGUCACCCUCCUAAGAAGAAGACUACGGGUUCGAGUCGCGUAGGGAACG [U2G U13A U28A G39A G48A C61G C66G], the yeast fitness was at most 0.5.
In the case of GGUCCGUCGGCGUAAUGGUAACGCGCCUCCCUCCUAAGGAGAAGACUGCGGGUUCAAGUCCCGUACGGAACG [U2G U8C U26C G56A], the yeast fitness was at most 0.5.
GUACCGUUGGCGUUAUGGUAACGCGUCUCCCUCCUAAGGAGAAGACUGCGGGUUCGAGUCCCGUACGGAACG [U3A A14U]: the yeast fitness came to 0.731.
For the variant GUACCGUUGGCGUUAUGGUAACGCGUCUCCCUCCUAAGGAGAAGAUUGCGGGAUCGAGUCCCGUACGGAACG [U3A A14U C46U U53A], the yeast fitness is at most 0.5.
As for GGUCCGUUGGCGAAAUGGUAACGCGUCUCCCUCCUAAGGAGAAGACUGCGGGUUCGAAUCCCGUACGGAACG [U2G U13A G58A], the figure is 0.585; as for GGUCCGUUGGCGAAAUGGUAAUGCGUCUCCCUCCUAAGGAGAAGACUGCGGGUACGAGUCGCGUACGGCACG [U2G U13A C22U U54A C61G A69C], at most 0.5.
Take GUACCGUUGGCGUGAUGGUAACCCGUCUCCCUCCUAAGGAGAAGACUGCGGGUUCGAGUCCCGUACGGACCG [U3A A14G G23C A70C]: the yeast fitness worked out at 0.573.
As to GGACUGCAGGCGUAAUGGUCACGCGUCUCCCUCCCAUGGAGAAGACUGCGGGUUCGCGUCCCGUACGGAACG [U2G U3A C5U U7C U8A A20C U35C A37U A57C], the yeast fitness is 0.565.
Consider GGGCCGUUGGCGUAAUGGUAACGCGUCUGGCUCCUAAGGAGAAGAGUGCGGGUUCGAGUCCCGUACGGAACG [U2G U3G C29G C30G C46G], for which the yeast fitness was at most 0.5.
As to GGUCCGUUGGCGUAAUGGUAACGCGUCUCCCUCCUAAGGAGAAGACUGCGGGUUCGAGUCCCGUACGUAACG [U2G G68U], the yeast fitness is 0.835.
For GUACCGUUGGCGUACUGGUAACGCGUCUCCCUCCUAAGGAGAAGACCGCGGGUUCGAGUCCCGUACGGAACG [U3A A15C U47C], the yeast fitness was at most 0.5.
In the case of GGUCCGUAGGCGUAAUGGUAACACGGCUCCCUCCUAAGGAGAGGACUGCGGGUCAGAGUCCCGUACGGAACG [U2G U8A G23A U26G A43G U54C C55A], the yeast fitness was at most 0.5.

Source of the values: the RNAGym collection of RNA variant scans (doi:10.1126/science.aae0568).
